Calls of active or inactive are those of the source. No cut-off for these calls is given here.
Key:
Rattus norvegicus [1] = test: In vivo agonist activity at 5-HT1A receptor in WAY100635 pre-treated Sprague-Dawley rat DA neuron assessed as increase in bursts at 1 mg/kg, iv; type: functional, organism-based; parameters: dose 1 mg/kg
Procedure, shortened: (§1)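 Anesthetized (chloral hydrate) Sprague-Dawley rats given raclopride, then WAY100635 before compound 1 mg/kg. VTA DA neuron single-unit firing rate and bursts analysed every 10 s as % of post-raclopride baseline. n = 5, paired t-test.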

Rattus norvegicus [2] = test: In vivo agonist activity at 5-HT1A receptor in WAY100635 pre-treated Sprague-Dawley rat DA neuron assessed as increase in firing rate at 1 mg/kg, iv; type: functional, organism-based; parameters: dose 1 mg/kg; procedure, shortened: as §1
Rattus norvegicus [3] = test: In vivo agonist activity at 5-HT1A receptor in Sprague-Dawley rat DA neuron assessed as increase in bursts at 1 mg/kg, iv in presence of WAY100635; type: functional, organism-based; parameters: dose 1 mg/kg
Procedure, shortened: (§2)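 VTA DA neuron single-unit recording in chloral hydrate-anesthetized Sprague-Dawley rats after raclopride 0.1 mg/kg. Compound 1 mg/kg was followed by WAY100635 1.0 mg/kg. Firing rate and bursting were analysed in 10 s bins relative to the post-raclopride baseline.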

Rattus norvegicus [4] = test: In vivo agonist activity at 5-HT1A receptor in Sprague-Dawley rat DA neuron assessed as increase in firing rate at 1 mg/kg, iv in presence of WAY100635; type: functional, organism-based; parameters: dose 1 mg/kg; procedure, shortened: as §2
Rattus norvegicus [5] = test: In vivo agonist activity at 5-HT1A receptor in Sprague-Dawley rat DA neuron assessed as increase in bursts at 1 mg/kg, iv; type: functional, organism-based; parameters: dose 1 mg/kg
Procedure, shortened: (§3)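 Male Sprague-Dawley rats under chloral hydrate anesthesia (400 mg/kg ip) at 37 °C. Single-unit recording of VTA DA neurons by glass microelectrode. Raclopride 0.1 mg/kg given first, then compound 1 mg/kg. Firing rate and bursts analysed every 10 s as % of post-raclopride baseline. n = 5, paired t-test.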

Rattus norvegicus [6] = test: In vivo agonist activity at 5-HT1A receptor in Sprague-Dawley rat DA neuron assessed as increase in firing rate at 1 mg/kg, iv; type: functional; procedure, shortened: as §3
Rattus norvegicus [7] = test: Effect on prepulse inhibition in Sprague-Dawley rat schizophrenia model at 5 mg/kg, ip administered 10 mins prior testing monitored for 5 mins; type: ADME, organism-based; parameters: dose 5 mg/kg, route intraperitoneal; settings: in vivo
Procedure, shortened: (§4)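 Male Sprague-Dawley rats were pretreated ip with saline or compound 10 min before PCP (5 mg/kg, ip). Acoustic startle was tested 5 min after PCP, following 3 min acclimation: 40 ms, 120 dB pulse with prepulse trials, 74 dB background, 15–25 s intertrial interval, session about 20 min. %PPI = [1 − (prepulse+pulse)/(pulse alone)]×100. Startle = mean of pulse-alone trials, first 3 excluded.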

Rattus norvegicus [8] = test: Effect on baseline startle reactivity in Sprague-Dawley rat schizophrenia model at 5 mg/kg, ip administered 10 mins prior testing monitored for 5 mins; type: ADME, organism-based; parameters: dose 5 mg/kg, route intraperitoneal; settings: in vivo; procedure, shortened: as §4
Rattus norvegicus [9] = test: Antipsychotic activity in Sprague-Dawley rat schizophrenia model assessed as effect on 120 db noise-induced absolute acoustic startle responses at 5 mg/kg, ip administered 10 mins prior testing monitored for 5 mins; type: functional, organism-based; parameters: dose 5 mg/kg; procedure, shortened: as §4
Rattus norvegicus [10] = test: Antipsychotic activity in Sprague-Dawley rat schizophrenia model assessed as inhibition of PCP-induced prepulse inhibition at 5 mg/kg, ip administered 10 mins prior testing monitored for 5 mins; type: functional, organism-based; parameters: dose 5 mg/kg; procedure, shortened: as §4
Rattus norvegicus [11] = test: Antipsychotic activity in Sprague-Dawley rat schizophrenia model assessed as inhibition of PCP-induced hyperlocomotion at 2.5 mg/kg, ip administered 10 mins prior testing […]; type: functional, organism-based; parameters: dose 2.5 mg/kg
Rattus norvegicus [12] = test: Antipsychotic activity in ip dosed Sprague-Dawley rat schizophrenia model assessed as inhibition of PCP-induced hyperlocomotion administered 10 mins prior testing monitored for 5 mins; type: functional, organism-based
Procedure, shortened: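 Male Sprague-Dawley rats (230–280 g) given saline or compound ip 10 min before PCP 5 mg/kg. Starting 5 min after PCP, rats were video-tracked in a 40×40×45 cm open field for 30 min. Total distance recorded; n = 6–12 per group; one-way ANOVA with Tamhane post hoc test.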

[13] = molecular target: T1, 5-hydroxytryptamine receptor 1A (Homo sapiens) (UniProt P08908); test: (§5) Agonist activity at 5-HT1A receptor (unknown origin) expressed in HEK293 cells assessed as […] of [35S]GTPgammaS binding by scintillation proximity assay; type: functional, cell-based
T1 sequence (whole entry): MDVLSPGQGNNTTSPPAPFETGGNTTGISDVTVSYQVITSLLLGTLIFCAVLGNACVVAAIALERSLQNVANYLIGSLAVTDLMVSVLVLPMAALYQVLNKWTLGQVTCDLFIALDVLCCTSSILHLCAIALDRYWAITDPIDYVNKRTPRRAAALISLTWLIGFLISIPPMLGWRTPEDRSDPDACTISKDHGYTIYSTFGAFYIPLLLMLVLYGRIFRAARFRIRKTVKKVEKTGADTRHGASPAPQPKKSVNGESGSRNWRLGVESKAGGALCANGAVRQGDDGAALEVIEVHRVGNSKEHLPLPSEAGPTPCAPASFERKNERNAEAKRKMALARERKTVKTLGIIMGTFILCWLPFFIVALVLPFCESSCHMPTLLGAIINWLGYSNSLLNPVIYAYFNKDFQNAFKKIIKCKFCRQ

[14] = molecular target: T2, 5-hydroxytryptamine receptor 1A (Homo sapiens, UniProt P08908); test: as §5; type: functional, cell-based
T2 sequence (P08908 whole entry): T1 sequence (whole entry)

D(1A) dopamine receptor [15] = molecular target: T3, D(1A) dopamine receptor (Homo sapiens, UniProt P21728); test: Antagonist activity at dopamine D1 receptor (unknown origin) expressed in HEK293 cells assessed as inhibition of [35S]GTPgammaS binding by scintillation proximity assay; type: functional, cell-based
D(1A) dopamine receptor [16] = molecular target: T3, D(1A) dopamine receptor; test: Agonist activity at dopamine D1 receptor (unknown origin) expressed in HEK293 cells assessed as stimulation of [35S]GTPgammaS binding by scintillation proximity assay; type: functional, cell-based
[17] = molecular target: T2, 5-hydroxytryptamine receptor 1A; test: Displacement of [3H]8-OH-DPAT from 5-HT1A receptor (unknown origin) expressed in HEK293 cells by liquid scintillation counter; type: cell-based
D(2) dopamine receptor [18] = molecular target: T4, D(2) dopamine receptor (Homo sapiens, UniProt P14416); test: Displacement of [3H]spiperone from dopamine D2 receptor (unknown origin) expressed in human HEK293 cells by liquid scintillation counter; type: cell-based
D(1A) dopamine receptor [19] = molecular target: T3, D(1A) dopamine receptor; test: Displacement of [3H]SCH23390 from dopamine D1 receptor (unknown origin) expressed in human HEK293 cells by liquid scintillation counter; type: cell-based
Procedure, shortened: (§6)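 Stably transfected HEK293T D1 membranes, […], duplicate incubation 50 min at 30 °C with [3H]SCH23390 in 50 mM Tris, 4 mM MgCl2, pH 7.4. Nonspecific binding with 10 μM SCH23390. GF/B filtration, scintillation counting.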

[20] = molecular target: 5-hydroxytryptamine receptor 2A (Homo sapiens, UniProt P28223); test: Inhibition of [3H]Ketanserin binding to 5-HT2A receptor (unknown origin) expressed in HEK293 cells at 10 uM by liquid scintillation counter relative to control; type: cell-based
Procedure, shortened: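 Membranes of HEK293T stably transfected with 5-HT2A, […], incubated in duplicate 15 min at 37 °C with [3H]ketanserin in 50 mM Tris, 4 mM MgCl2, pH 7.4. […] GF/B filtration, cold wash, scintillation counting.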

[21] = molecular target: T1, 5-hydroxytryptamine receptor 1A (Homo sapiens); test: Inhibition of [3H]8-OH-DPAT binding to 5-HT1A receptor (unknown origin) expressed in HEK293 cells at 10 uM by liquid scintillation counter relative to control; type: cell-based
Procedure, shortened: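 Membranes of HEK293T stably transfected with 5-HT1A, […], incubated in duplicate 50 min at 30 °C with [3H]8-OH-DPAT in 50 mM Tris, 4 mM MgCl2, pH 7.4. Nonspecific binding with 10 μM WAY100635. Filtration on GF/B, cold Tris/EDTA wash, scintillation counting.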

D(1A) dopamine receptor [22] = molecular target: T3, D(1A) dopamine receptor; test: Inhibition of [3H]SCH23390 binding to dopamine D1 receptor (unknown origin) expressed in human HEK293 cells at 10 uM by liquid scintillation counter relative to control; type: cell-based; procedure, shortened: as §6
D(2) dopamine receptor [23] = molecular target: T4, D(2) dopamine receptor
D(2) dopamine receptor [24] = molecular target: T4, D(2) dopamine receptor; settings: HEK293, at 10 µM
Rattus norvegicus [25] = test: Antipsychotic activity in Sprague-Dawley rat schizophrenia model assessed as inhibition of PCP-induced prepulse inhibition at 10 mg/kg, ip administered 10 mins prior testing monitored for 5 mins; type: functional, organism-based; parameters: dose 10 mg/kg; procedure, shortened: as §4
Rattus norvegicus [26] = test: Antipsychotic activity in Sprague-Dawley rat schizophrenia model assessed as inhibition of PCP-induced hyperlocomotion at 10 mg/kg, ip administered 10 mins prior testing […]; type: functional, organism-based; parameters: dose 10 mg/kg

T3 sequence (P21728 whole entry): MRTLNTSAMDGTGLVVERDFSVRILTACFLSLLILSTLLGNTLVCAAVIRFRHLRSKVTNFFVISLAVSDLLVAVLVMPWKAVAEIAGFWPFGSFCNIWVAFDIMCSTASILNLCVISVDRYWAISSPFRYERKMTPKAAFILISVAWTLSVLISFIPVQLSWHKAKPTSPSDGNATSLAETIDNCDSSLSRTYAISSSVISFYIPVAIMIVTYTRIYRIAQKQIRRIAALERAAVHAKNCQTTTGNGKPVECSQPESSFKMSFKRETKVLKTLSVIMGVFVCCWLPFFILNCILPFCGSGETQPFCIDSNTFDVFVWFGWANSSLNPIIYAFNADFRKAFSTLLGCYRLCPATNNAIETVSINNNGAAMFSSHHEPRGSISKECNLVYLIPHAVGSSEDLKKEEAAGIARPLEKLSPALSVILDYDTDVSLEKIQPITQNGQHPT
T4 sequence (P14416 whole entry): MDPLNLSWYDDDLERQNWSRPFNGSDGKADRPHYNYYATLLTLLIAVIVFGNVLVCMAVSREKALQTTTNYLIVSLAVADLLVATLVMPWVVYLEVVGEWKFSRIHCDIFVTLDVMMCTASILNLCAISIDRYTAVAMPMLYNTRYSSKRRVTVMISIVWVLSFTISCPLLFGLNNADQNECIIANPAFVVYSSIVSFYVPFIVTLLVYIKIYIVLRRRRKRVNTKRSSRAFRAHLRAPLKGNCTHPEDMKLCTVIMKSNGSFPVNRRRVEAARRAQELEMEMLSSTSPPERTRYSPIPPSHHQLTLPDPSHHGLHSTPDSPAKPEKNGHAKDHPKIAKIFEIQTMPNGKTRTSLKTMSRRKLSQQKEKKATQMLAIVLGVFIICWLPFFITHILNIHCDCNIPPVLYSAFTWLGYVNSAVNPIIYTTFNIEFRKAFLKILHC
Chain of 5-hydroxytryptamine receptor 2A (P28223 whole entry): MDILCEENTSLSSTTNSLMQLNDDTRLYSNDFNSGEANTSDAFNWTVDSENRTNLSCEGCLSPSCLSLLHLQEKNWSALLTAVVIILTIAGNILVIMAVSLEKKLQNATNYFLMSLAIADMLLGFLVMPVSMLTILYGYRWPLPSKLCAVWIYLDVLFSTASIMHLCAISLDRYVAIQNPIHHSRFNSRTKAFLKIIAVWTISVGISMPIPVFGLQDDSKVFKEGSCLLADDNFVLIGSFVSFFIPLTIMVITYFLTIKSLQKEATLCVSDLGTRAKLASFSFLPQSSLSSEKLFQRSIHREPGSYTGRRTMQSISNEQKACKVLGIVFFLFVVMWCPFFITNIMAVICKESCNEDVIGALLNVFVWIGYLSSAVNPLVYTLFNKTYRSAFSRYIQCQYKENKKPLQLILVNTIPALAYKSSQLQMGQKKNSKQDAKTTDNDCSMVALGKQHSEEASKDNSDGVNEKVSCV

COc1cc2c(cc1OC)[C@@H]1Cc3ccc(O)c(OC)c3CN1CC2
Activity (Rattus norvegicus [1]): inactive
Activity (Rattus norvegicus [2]): inactive
Activity (Rattus norvegicus [3]): inactive
Activity (Rattus norvegicus [4]): inactive
Activity (Rattus norvegicus [5]): Active
Activity (Rattus norvegicus [6]): 128.3%
Activity (Rattus norvegicus [7]): Non-toxic
Activity (Rattus norvegicus [8]): Non-toxic
Activity (Rattus norvegicus [9]): inactive
inhibition (Rattus norvegicus [10]): Active
inhibition (Rattus norvegicus [11]): Active
inhibition (Rattus norvegicus [12]): Dose-dependent effect
Emax [13]: 156%
EC50 [14]: 190 nM
IC50 (D(1A) dopamine receptor [15]): 21300 nM
EC50 (D(1A) dopamine receptor [16]): 1350 nM
Ki [17]: 149 nM
Ki (D(2) dopamine receptor [18]): 305 nM
Ki (D(1A) dopamine receptor [19]): 50 nM
inhibition [20]: 68.8%
inhibition [21]: 97.4%
inhibition (D(1A) dopamine receptor [22]): 98.8%
IC50 (D(2) dopamine receptor [23]): 18700 nM
inhibition (D(2) dopamine receptor [24]): 88.8%

COc1c(O)ccc2c1CN1CCc3cc4c(cc3[C@@H]1C2)OCO4
Activity (Rattus norvegicus [8]): Non-toxic
Activity (Rattus norvegicus [9]): inactive
inhibition (Rattus norvegicus [25]): Active
inhibition (Rattus norvegicus [10]): Active
inhibition (Rattus norvegicus [26]): Active
inhibition (Rattus norvegicus [12]): Dose-dependent effect
Emax [13]: 80.7%
EC50 [14]: 13500 nM
IC50 (D(1A) dopamine receptor [15]): 17400 nM
EC50 (D(1A) dopamine receptor [16]): 16000 nM
Ki [17]: 908 nM
Ki (D(2) dopamine receptor [18]): 145 nM
Ki (D(1A) dopamine receptor [19]): 6.3 nM
inhibition [20]: 73.6%
inhibition [21]: 95.7%
inhibition (D(1A) dopamine receptor [22]): 99.7%
IC50 (D(2) dopamine receptor [23]): 1000 nM
inhibition (D(2) dopamine receptor [24]): 92.8%
